From ChEMBL document CHEMBL4184147, “Polyphenolic Phytochemicals in Cancer Prevention and Therapy: Bioavailability versus Bioefficacy” (J Med Chem, 2017)

Legend:
COLO 201 [1] = experiment: Cytotoxicity against human COLO201 cells assessed as decrease in cell viability after 48 hrs by trypan blue exclusion and LDH release; conditions: COLO 201, 48 h
NCI-H460 [2] = experiment: Cytotoxicity against human NCI-H460 cells assessed as cell viability at 18 uM after 48 hrs by MTT assay; type: functional; conditions: NCI-H460, 48 h, read-out: Activity
PANC-1 [3] = experiment: Cytotoxicity against human PANC1 cells assessed as decrease in cell viability after 48 hrs by MTT assay; type: functional, cell-based; conditions: PANC-1, 48 h
MDA-MB-231 [4] = experiment: Cytotoxicity against human MDA-MB-231 cells assessed as cell viability at 18 uM after 48 hrs by MTT assay; type: functional; conditions: MDA-MB-231, 48 h, read-out: Activity
T47D [5] = experiment: Cytotoxicity against human T47D cells assessed as cell viability at 18 uM after 48 hrs by MTT assay; type: functional; conditions: read-out: Activity
PANC-1 [6] = experiment: Cytotoxicity against human PANC1 cells assessed as cell viability at 18 uM after 48 hrs by MTT assay; type: functional; conditions: PANC-1, 48 h, read-out: Activity
[7] = Cmax in mouse at 10 mg/kg, iv by LC-MS/MS method; type: ADME, organism-based; design: dose 10 mg/kg, route intravenous; conditions: in vivo
In short: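 Mouse iv dosing used polyphenol dissolved in DMSO:ethanol (2:1), with total injected volume never above 30 μL. Plasma levels were measured by previously described methods.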

[8] = Cytotoxicity against human MML1 cells assessed as cell viability at 18 uM after 48 hrs by MTT assay; type: functional; conditions: read-out: Activity
NCI-H460 [9] = experiment: Cytotoxicity against human NCI-H460 cells assessed as decrease in cell viability after 48 hrs by MTT assay; type: functional, cell-based; conditions: NCI-H460, 48 h
[10] = Tmax in mouse at 10 mg/kg, iv by LC-MS/MS method; type: ADME, organism-based; conditions: in vivo
In short: (§1)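 For IV dosing, compound dissolved in DMSO:ethanol (2:1), total volume no more than 30 μL. For oral dosing, compound given in a self-microemulsifying delivery system (60% surfactant, emulsifier OP:Cremophor EL 1:1; 30% PEG 400; 10% ethyl oleate), total volume no more than 100 μL. Plasma levels measured by previously described methods.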

BXPC-3 [11] = experiment: Cytotoxicity against human BxPC3 cells assessed as decrease in cell viability after 48 hrs by MTT assay; type: functional, cell-based; conditions: BXPC-3, 48 h
U-87 MG [12] = experiment: Cytotoxicity against human U87 cells assessed as decrease in cell viability after 48 hrs by trypan blue exclusion and LDH release
A549 [13] = experiment: Cytotoxicity against human A549 cells assessed as decrease in cell viability after 48 hrs by trypan blue exclusion and LDH release; conditions: A549, 48 h
[14] = Cytotoxicity against human MML1 cells assessed as decrease in cell viability after 48 hrs by MTT assay; type: functional, cell-based
MDA-MB-231 [15] = experiment: Cytotoxicity against human MDA-MB-231 cells assessed as decrease in cell viability after 48 hrs by trypan blue exclusion and LDH release; conditions: MDA-MB-231, 48 h
LN-229 [16] = experiment: Cytotoxicity against human LN229 cells assessed as cell viability at 18 uM after 48 hrs by MTT assay; type: functional; conditions: LN-229, 48 h, read-out: Activity
U-87 MG [17] = experiment: Cytotoxicity against human U87 cells assessed as cell viability at 18 uM after 48 hrs by MTT assay; type: functional, U-87MG ATCC; conditions: read-out: Activity
T47D [18] = experiment: Cytotoxicity against human T47D cells assessed as decrease in cell viability after 48 hrs by trypan blue exclusion and LDH release
[19] = Cmax in mouse at 100 mg/kg, po by HPLC method; type: ADME, organism-based; design: dose 100 mg/kg, route oral; conditions: in vivo
In short: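 For oral dosing, polyphenol was dissolved in a self-microemulsifying delivery system: 60% surfactant (emulsifier OP:Cremophor EL 1:1), 30% cosurfactant (PEG 400) and 10% oil (ethyl oleate). Total volume given was never above 100 μL. Plasma levels were quantified by previously described methods.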

A549 [20] = experiment: Cytotoxicity against human A549 cells assessed as cell viability at 18 uM after 48 hrs by MTT assay; type: functional; conditions: A549, 48 h, read-out: Activity
Lipid bilayer = experiment: Induction of DOPC/n-decane bilayer property changes assessed as concentration required to double gramicidin-induced quencher influx rate by […]
[21] = Plasma concentration in mouse at 100 mg/kg, po at 60 mins by LC-MS/MS method; type: ADME, organism-based
In short: as §1

[22] = Plasma concentration in mouse at 10 mg/kg, iv at 60 mins by LC-MS/MS method; type: ADME, organism-based
In short: as §1

COLO 201 [23] = experiment: Cytotoxicity against human COLO201 cells assessed as cell viability at 18 uM after 48 hrs by MTT assay; type: functional; conditions: COLO 201, 48 h, read-out: Activity
SK-MEL-2 [24] = experiment: Cytotoxicity against human SK-MEL-2 cells assessed as cell viability at 18 uM after 48 hrs by MTT assay; type: functional; conditions: SK-MEL-2, 48 h, read-out: Activity
SK-MEL-2 [25] = experiment: Cytotoxicity against human SK-MEL-2 cells assessed as decrease in cell viability after 48 hrs by MTT assay; type: functional, cell-based; conditions: SK-MEL-2, 48 h
HT-29 [26] = experiment: Cytotoxicity against human HT-29 cells assessed as decrease in cell viability after 48 hrs by trypan blue exclusion and LDH release; conditions: HT-29, 48 h
[27] = Tmax in mouse at 100 mg/kg, po by HPLC method; type: ADME, organism-based; conditions: in vivo
In short: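 Given orally in a self-microemulsifying delivery system (60% surfactant, emulsifier OP:Cremophor EL 1:1; 30% PEG 400 cosurfactant; 10% ethyl oleate oil), total volume no more than 100 μL. Plasma levels measured by previously described methods.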

BXPC-3 [28] = experiment: Cytotoxicity against human BxPC3 cells assessed as cell viability at 18 uM after 48 hrs by MTT assay; type: functional; conditions: BXPC-3, 48 h, read-out: Activity
LN-229 [29] = experiment: Cytotoxicity against human LN229 cells assessed as decrease in cell viability after 48 hrs by trypan blue exclusion and LDH release; conditions: LN-229, 48 h
HT-29 [30] = experiment: Cytotoxicity against human HT-29 cells assessed as cell viability at 18 uM after 48 hrs by MTT assay; type: functional; conditions: HT-29, 48 h, read-out: Activity
COLO 201 [31] = experiment: Cytotoxicity against human COLO201 cells assessed as cell viability at 16 uM after 48 hrs by MTT assay; type: functional; conditions: COLO 201, 48 h, read-out: Activity
U-87 MG [32] = experiment: Cytotoxicity against human U87 cells assessed as cell viability at 16 uM after 48 hrs by MTT assay; type: functional, U-87MG ATCC; conditions: read-out: Activity
T47D [33] = experiment: Cytotoxicity against human T47D cells assessed as cell viability at 16 uM after 48 hrs by MTT assay; type: functional; conditions: read-out: Activity
[34] = Displacement of [3H]resveratrol from Sprague-Dawley rat brain plasma membranes after 1 hr by beta counting method; type: cell membranes
PANC-1 [35] = experiment: Cytotoxicity against human PANC1 cells assessed as cell viability at 16 uM after 48 hrs by MTT assay; type: functional; conditions: PANC-1, 48 h, read-out: Activity
SK-MEL-2 [36] = experiment: Cytotoxicity against human SK-MEL-2 cells assessed as cell viability at 16 uM after 48 hrs by MTT assay; type: functional; conditions: SK-MEL-2, 48 h, read-out: Activity
[37] = Cytotoxicity against human MML1 cells assessed as cell viability at 16 uM after 48 hrs by MTT assay; type: functional; conditions: read-out: Activity
HT-29 [38] = experiment: Cytotoxicity against human HT-29 cells assessed as cell viability at 16 uM after 48 hrs by MTT assay; type: functional; conditions: HT-29, 48 h, read-out: Activity
A549 [39] = experiment: Cytotoxicity against human A549 cells assessed as cell viability at 16 uM after 48 hrs by MTT assay; type: functional; conditions: A549, 48 h, read-out: Activity
NCI-H460 [40] = experiment: Cytotoxicity against human NCI-H460 cells assessed as cell viability at 16 uM after 48 hrs by MTT assay; type: functional; conditions: NCI-H460, 48 h, read-out: Activity
BXPC-3 [41] = experiment: Cytotoxicity against human BxPC3 cells assessed as cell viability at 16 uM after 48 hrs by MTT assay; type: functional; conditions: BXPC-3, 48 h, read-out: Activity
MDA-MB-231 [42] = experiment: Cytotoxicity against human MDA-MB-231 cells assessed as cell viability at 16 uM after 48 hrs by MTT assay; type: functional; conditions: MDA-MB-231, 48 h, read-out: Activity
LN-229 [43] = experiment: Cytotoxicity against human LN229 cells assessed as cell viability at 16 uM after 48 hrs by MTT assay; type: functional; conditions: LN-229, 48 h, read-out: Activity

| Cmax [7] [µM] | Tmax [10] [min] | Cmax [19] [µM] | Activity (Lipid bilayer) [µM] | concentration at 1 h [21] [µM] | concentration at 1 h [22] [µM] | Tmax [27] [min] | Compound | IC50 (COLO 201 [1]) [µM] | IC50 (PANC-1 [3]) [µM] | IC50 (NCI-H460 [9]) [µM] | IC50 (BXPC-3 [11]) [µM] | IC50 (U-87 MG [12]) [µM] | IC50 (A549 [13]) [µM] | IC50 [14] [µM] | IC50 (MDA-MB-231 [15]) [µM] | IC50 (T47D [18]) [µM] | IC50 (SK-MEL-2 [25]) [µM] | IC50 (HT-29 [26]) [µM] | IC50 (LN-229 [29]) [µM] | other results |
| --- | --- | --- | --- | --- | --- | --- | --- | --- | --- | --- | --- | --- | --- | --- | --- | --- | --- | --- | --- | --- |
| 35 | 5 | 17 | 26.7 | < 1 | < 1 | 10 | O=c1c(-c2ccc(O)cc2)coc2cc(O)cc(O)c12 [GENISTEIN] | 73 | 87 | 47 | 79 | 55 | 64 | 42 | 43 | 48 | 36 | 50 | 44 | viability at 18 µM (NCI-H460 [2]): 102%; viability at 18 µM (MDA-MB-231 [4]): 91%; viability at 18 µM (T47D [5]): 93%; viability at 18 µM (PANC-1 [6]): 99%; viability at 18 µM [8]: 104%; viability at 18 µM (LN-229 [16]): 100%; viability at 18 µM (U-87 MG [17]): 98%; viability at 18 µM (A549 [20]): 107%; viability at 18 µM (COLO 201 [23]): 100%; viability at 18 µM (SK-MEL-2 [24]): 105%; viability at 18 µM (BXPC-3 [28]): 96%; viability at 18 µM (HT-29 [30]): 104% |
| 32 | 5 | 11 | 11.3 | < 1 | < 1 | 10 | Oc1ccc(/C=C/c2cc(O)cc(O)c2)cc1 [RESVERATROL] | 37 | 39 | 12 | 14 | 20 | 16 | 12 | 15 | 25 | 14 | 27 | 11 | viability at 16 µM (COLO 201 [31]): 96%; viability at 16 µM (U-87 MG [32]): 99%; viability at 16 µM (T47D [33]): 99%; Ki [34]: 0.102 µM; viability at 16 µM (PANC-1 [35]): 105%; viability at 16 µM (SK-MEL-2 [36]): 95%; viability at 16 µM [37]: 94%; viability at 16 µM (HT-29 [38]): 98%; viability at 16 µM (A549 [39]): 93%; viability at 16 µM (NCI-H460 [40]): 94%; viability at 16 µM (BXPC-3 [41]): 98%; viability at 16 µM (MDA-MB-231 [42]): 95%; viability at 16 µM (LN-229 [43]): 102% |
